Results reported in publication PMC10147382 (ACS chemical neuroscience, 2022).
Values joined by “and” are separate entries in the source; they are usually repeats but may differ in a detail not shown here. Identical values can stand only once. Like-named read-outs stand apart in the source and are kept apart here.

Legend:
[1] = tested on: 5-HT2A receptors; details: cited from earlier work
[2] = tested on: 5-HT2A receptors; details: cited from earlier work; remark: listed apart in the source
[3] = target: T1, 5-HT2B receptor (Homo sapiens, UniProt P41595); test: G protein; format: cell-based
T1 sequence (P41595 whole entry): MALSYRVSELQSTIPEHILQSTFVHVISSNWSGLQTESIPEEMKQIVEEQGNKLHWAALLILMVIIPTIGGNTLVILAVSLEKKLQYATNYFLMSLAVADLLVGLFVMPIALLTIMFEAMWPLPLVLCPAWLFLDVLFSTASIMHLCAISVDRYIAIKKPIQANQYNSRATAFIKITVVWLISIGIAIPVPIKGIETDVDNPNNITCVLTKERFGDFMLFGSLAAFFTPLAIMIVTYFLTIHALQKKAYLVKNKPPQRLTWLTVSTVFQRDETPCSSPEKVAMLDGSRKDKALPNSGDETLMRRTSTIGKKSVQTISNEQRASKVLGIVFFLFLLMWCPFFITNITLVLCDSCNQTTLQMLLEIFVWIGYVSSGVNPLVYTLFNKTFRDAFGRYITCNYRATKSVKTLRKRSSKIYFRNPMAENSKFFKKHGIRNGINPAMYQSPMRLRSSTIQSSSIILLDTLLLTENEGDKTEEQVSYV

[4] = tested on: mice; test: Head twitch response; format: in vivo, mouse; details: for HTR response: 15 min period
[5] = target: T2, 5-HT2A receptor (Homo sapiens, UniProt P28223); test: G protein; format: cell-based; details: for decrease in potency versus the alpha-methyl (DOx) counterpart: Gq dissociation (Gq versus G11 for Ariadne/DOM)
Target sequence in this assay (P28223 whole entry): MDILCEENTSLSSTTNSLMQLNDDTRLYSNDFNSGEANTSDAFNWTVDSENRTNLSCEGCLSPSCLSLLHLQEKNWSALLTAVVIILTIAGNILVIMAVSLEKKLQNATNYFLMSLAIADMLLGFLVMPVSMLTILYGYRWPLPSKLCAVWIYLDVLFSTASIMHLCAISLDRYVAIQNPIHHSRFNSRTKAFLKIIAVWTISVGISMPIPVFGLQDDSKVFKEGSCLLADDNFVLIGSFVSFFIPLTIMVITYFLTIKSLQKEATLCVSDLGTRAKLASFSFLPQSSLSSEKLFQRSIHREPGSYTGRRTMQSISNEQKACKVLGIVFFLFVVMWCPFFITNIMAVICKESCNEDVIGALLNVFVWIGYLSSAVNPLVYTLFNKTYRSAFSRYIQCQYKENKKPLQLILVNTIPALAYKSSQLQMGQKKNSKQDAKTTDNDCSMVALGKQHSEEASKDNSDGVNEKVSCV

[6] = target: T2, 5-HT2A receptor; test: β-arrestin2 recruitment BRET assay; format: cell-based; details: for efficacy: normalized to 5-HT
Target sequence in this assay (P32121 whole entry): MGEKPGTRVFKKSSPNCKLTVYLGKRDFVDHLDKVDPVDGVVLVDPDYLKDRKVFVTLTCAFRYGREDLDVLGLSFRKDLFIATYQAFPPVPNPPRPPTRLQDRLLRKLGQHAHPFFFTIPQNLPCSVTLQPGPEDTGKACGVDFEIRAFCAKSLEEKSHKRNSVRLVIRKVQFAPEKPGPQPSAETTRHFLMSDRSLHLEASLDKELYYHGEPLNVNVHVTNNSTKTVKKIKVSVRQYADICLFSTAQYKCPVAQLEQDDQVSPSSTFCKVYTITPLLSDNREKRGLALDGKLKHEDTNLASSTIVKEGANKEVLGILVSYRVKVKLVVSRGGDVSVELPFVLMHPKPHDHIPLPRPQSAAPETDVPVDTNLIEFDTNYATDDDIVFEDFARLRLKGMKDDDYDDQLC
Target sequence in this assay (P28223 whole entry): as the sequence (P28223 whole entry) above

[7] = target: T2, 5-HT2A receptor; test: Calcium flux assay; format: cell-based
Method in brief: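 Flp-In 293 T-Rex cells stably carry tetracycline-inducible human 5-HT2A or 5-HT2C. Expression is induced with tetracycline (2 ug/mL) the day before, with about 7,500 cells/well in 1% dialyzed FBS. Cells are loaded with Fluo-4 Direct for 1 h at 37°C in HBSS/20 mM HEPES pH 7.4 with 2.5 mM probenecid, then held 15 min at RT. Fluorescence is read 10 s baseline, then 5-10 min after drug. Peak fold-over-basal or AUC is normalized to % 5-HT, with EC50/Emax from nonlinear regression.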
Target sequence in this assay (P28223 whole entry): as above

[8] = target: T2, 5-HT2A receptor; test: Radioligand displacement assay; format: binding; details: standard radioligand 125I-DOI
Target sequence in this assay (P28223 whole entry): as above

[9] = tested on: mice; details: cited from earlier work
[10] = tested on: 5-HT2C receptors; details: cited from earlier work
[11] = tested on: humans; details: cited from earlier work
[12] = target: dopamine 1 receptor (Homo sapiens, UniProt P21728); test: Activity at other aminergic receptors
dopamine 1 receptor, sequence (P21728 whole entry): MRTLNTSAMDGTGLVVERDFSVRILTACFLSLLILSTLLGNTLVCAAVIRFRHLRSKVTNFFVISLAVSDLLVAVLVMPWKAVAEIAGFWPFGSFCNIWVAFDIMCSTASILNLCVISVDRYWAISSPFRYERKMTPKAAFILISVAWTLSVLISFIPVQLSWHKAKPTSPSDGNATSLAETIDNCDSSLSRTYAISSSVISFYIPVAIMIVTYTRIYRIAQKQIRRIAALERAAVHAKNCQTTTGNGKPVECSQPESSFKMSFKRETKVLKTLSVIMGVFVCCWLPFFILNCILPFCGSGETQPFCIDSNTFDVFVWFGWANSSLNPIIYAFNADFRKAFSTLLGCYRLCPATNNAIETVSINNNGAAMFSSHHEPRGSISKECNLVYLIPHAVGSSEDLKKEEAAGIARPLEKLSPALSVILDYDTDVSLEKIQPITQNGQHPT

[13] = target: norepinephrine transporter (NET) (Homo sapiens, UniProt P23975); test: SafetyScreen44 broad screen; format: binding; details: 10 uM
norepinephrine transporter (NET), sequence (P23975 whole entry): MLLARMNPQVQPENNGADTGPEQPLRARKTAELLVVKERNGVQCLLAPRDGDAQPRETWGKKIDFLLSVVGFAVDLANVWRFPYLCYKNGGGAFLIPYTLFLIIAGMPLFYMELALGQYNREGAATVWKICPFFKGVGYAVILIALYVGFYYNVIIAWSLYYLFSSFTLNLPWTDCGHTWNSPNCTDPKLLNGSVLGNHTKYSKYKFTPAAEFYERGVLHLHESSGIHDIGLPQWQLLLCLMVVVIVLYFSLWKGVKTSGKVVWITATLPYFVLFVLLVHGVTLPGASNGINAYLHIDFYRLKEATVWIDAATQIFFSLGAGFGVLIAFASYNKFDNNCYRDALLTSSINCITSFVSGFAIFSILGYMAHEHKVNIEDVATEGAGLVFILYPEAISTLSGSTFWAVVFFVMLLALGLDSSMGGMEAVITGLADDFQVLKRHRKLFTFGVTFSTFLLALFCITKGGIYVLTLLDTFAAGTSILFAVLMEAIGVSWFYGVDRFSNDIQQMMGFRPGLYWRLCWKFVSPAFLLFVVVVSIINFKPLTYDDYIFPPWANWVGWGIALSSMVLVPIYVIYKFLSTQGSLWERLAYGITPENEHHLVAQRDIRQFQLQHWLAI
Method in brief: (§1)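 Broad binding screen of 44 targets (GPCRs, nuclear receptors, ion channels, monoamine transporters, enzymes) with racemic test compound at 10 uM. Read-out is % displacement of each target's standard radioligand. A positive hit is defined as more than 50% displacement.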

[14] = target: T1, 5-HT2B receptor; test: SafetyScreen44 broad screen; format: binding; details: 10 uM Ariadne; positive hit threshold
Method in brief: as §1

[15] = target: dopamine transporter (DAT) (Homo sapiens, UniProt Q01959); test: SafetyScreen44 broad screen; format: binding; details: 10 uM
Method in brief: as §1

[16] = target: T2, 5-HT2A receptor; test: SafetyScreen44 broad screen; format: binding; details: 10 uM Ariadne; positive hit threshold
Method in brief: as §1
Target sequence in this assay (P28223 whole entry): as the sequence (P28223 whole entry) above

[17] = target: dopamine 2 receptor (Homo sapiens, UniProt P14416); test: Activity at other aminergic receptors
dopamine 2 receptor, sequence (P14416 whole entry): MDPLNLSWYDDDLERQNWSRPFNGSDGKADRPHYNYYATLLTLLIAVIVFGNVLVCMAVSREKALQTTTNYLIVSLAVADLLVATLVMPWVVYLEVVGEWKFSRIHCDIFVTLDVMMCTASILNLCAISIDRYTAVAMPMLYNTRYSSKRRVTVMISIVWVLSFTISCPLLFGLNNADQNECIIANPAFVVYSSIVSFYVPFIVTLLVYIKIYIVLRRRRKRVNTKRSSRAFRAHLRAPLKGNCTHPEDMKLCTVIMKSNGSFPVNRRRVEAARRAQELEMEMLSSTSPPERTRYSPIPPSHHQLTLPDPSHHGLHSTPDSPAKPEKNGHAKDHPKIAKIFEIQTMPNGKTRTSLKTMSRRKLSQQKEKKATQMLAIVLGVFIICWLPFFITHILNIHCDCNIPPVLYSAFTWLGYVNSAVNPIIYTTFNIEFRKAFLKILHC

[18] = tested on: cats; details: in comparison to (R)-DOM ref 10; cited from earlier work
[19] = target: T3, 5-HT2C receptor (Homo sapiens, UniProt P28335); test: G protein; format: cell-based
T3 sequence (P28335 33-458): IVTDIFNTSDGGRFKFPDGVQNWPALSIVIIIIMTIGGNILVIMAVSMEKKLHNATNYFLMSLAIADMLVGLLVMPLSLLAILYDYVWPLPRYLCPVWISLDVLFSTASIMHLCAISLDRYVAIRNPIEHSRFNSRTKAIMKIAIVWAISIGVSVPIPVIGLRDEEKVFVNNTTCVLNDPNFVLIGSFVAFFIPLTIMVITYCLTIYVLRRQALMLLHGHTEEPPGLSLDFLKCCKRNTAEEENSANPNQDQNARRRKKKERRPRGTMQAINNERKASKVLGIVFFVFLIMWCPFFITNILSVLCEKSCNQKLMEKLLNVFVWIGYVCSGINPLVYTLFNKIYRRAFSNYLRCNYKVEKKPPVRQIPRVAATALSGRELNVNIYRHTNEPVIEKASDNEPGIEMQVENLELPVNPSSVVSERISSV

[20] = tested on: rat smooth muscle; details: compared to serotonin and (R)-DOM ref 11; cited from earlier work
[21] = tested on: rats; details: cited from earlier work
[22] = target: serotonin transporter (SERT) (Homo sapiens, UniProt P31645); test: SafetyScreen44 broad screen; format: binding; details: 10 uM
serotonin transporter (SERT), sequence (P31645 whole entry): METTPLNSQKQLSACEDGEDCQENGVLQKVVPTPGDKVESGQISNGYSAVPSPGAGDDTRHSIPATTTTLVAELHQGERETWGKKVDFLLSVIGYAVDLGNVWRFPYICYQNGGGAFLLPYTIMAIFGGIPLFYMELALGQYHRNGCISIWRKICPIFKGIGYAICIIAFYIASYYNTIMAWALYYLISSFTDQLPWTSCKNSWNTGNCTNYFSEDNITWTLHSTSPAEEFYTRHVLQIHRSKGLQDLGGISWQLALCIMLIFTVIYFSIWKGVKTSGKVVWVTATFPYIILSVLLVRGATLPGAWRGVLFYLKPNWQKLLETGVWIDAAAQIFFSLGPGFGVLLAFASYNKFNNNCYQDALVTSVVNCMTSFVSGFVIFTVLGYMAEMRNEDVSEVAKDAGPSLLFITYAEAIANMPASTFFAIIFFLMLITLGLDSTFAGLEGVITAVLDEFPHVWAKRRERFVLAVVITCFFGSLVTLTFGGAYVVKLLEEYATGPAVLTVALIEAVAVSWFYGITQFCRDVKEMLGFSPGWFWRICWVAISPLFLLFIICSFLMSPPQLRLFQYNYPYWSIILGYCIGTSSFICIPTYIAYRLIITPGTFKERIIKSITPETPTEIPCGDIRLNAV
Method in brief: as §1

[23] = target: adrenergic receptors; test: Activity at other aminergic receptors; details: no/low activity
[24] = Brain and plasma pharmacokinetic evaluation; format: in vivo, mouse; details: brain and plasma PK
[25] = tested on: rats; details: cited from earlier work; remark: listed apart in the source
[26] = target: 5-HT1F receptor (Homo sapiens, UniProt P30939); test: 5-HTome G protein activation BRET screen; format: cell-based
5-HT1F receptor, sequence (P30939 whole entry): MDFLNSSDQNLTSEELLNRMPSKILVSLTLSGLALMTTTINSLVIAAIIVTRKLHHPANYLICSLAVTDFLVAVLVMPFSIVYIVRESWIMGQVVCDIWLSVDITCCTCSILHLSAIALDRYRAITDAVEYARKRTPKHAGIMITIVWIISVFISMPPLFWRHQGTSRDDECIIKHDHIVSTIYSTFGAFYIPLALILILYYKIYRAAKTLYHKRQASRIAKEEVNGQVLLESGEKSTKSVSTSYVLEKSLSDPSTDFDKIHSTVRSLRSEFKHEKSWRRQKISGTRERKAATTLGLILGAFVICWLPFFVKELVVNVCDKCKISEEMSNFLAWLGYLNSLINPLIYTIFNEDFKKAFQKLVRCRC
Method in brief: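 Human 5-HT receptors (12 in the panel) are tested by G protein-dissociation BRET2. Cells are reverse-transfected about 48 h before assay with receptor:Gα-Rluc8:Beta:GFP2-γ (TRUPATH) at 1:1:1:1 and plated in 1% dFBS. Drug is added in HBSS/20 mM HEPES pH 7.4 with 0.3% BSA and 0.03% ascorbic acid, then incubated 60 min at 37°C. Coelenterazine 400a is 5 uM final. The 510/400 ratio is normalized to % positive control, with EC50/Emax from log(agonist) vs response. Three independent experiments in triplicate.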

[27] = tested on: mice; test: Open field test; format: in vivo, mouse; details: mouse, in vivo
[28] = phosphoinositide turnover ref 40

CCN(CC)CCc1c[nH]c2cc(F)ccc12 [6F-DET, 6-fluoro-diethyltryptamine]
Emax [1, 28]: 63% | drop in efficacy versus DET [1, 28]: 20% | weaker signaling potency (EC50 values) versus DET [1, 28]: 6 fold | affinity for 5-HT2A receptors, DET versus 6F-DET [2]: nearly identical affinity

CCC(N)Cc1cc(OC)c(COC)cc1OC (stereo not shown) [4C-MOM]
potency at 5-HT2B compared to Ariadne ([3]; Gq dissociation): twice as potent | HTR response ([4]; s.c.): only residual HTR | less potent at 5-HT2A compared to Ariadne ([5]; Gq dissociation): approximately 2 fold

CCCc1cc(OC)c(CC(N)CC)cc1OC (stereo not shown) [4C-Pr]
decrease in potency versus the alpha-methyl (DOx) counterpart [6]: 10 fold | drop in efficacy versus the alpha-methyl (DOx) counterpart [6]: 15% | loss in efficacy versus the alpha-methyl (DOx) counterpart ([5]; Gq dissociation): 15% | decrease in potency versus the alpha-methyl (DOx) counterpart [5]: 20-30 fold

COc1cc(CC(C)N)c(OC)cc1I (stereo not shown) [DOI, reference compound]
increase in Gq dissociation potency compared to DOM ([5]; Gq dissociation): 20- to 30 fold

CC[C@H](N)Cc1cc(OC)c(C)cc1OC [(S)-Ariadne]
EC50 ([7]; read-out: EC50 (calcium flux)): 132 nM | Emax (calcium flux) ([7]; relative to 5-HT): 63% | Ki [8]: 220 nM

CN(C)CCc1c[nH]c2cccc(O)c12 [psilocin]
greater signaling potency in comparison to 6F-DET [1]: 15 fold | signaling efficacy ([1]; depending on the specific readout): 50-70% | HTR counts [9]: 15-25 HTR events per 15 min | greater affinity in comparison to 6F-DET [10]: 10 fold

CCCC(N)Cc1cc(OC)c(C)cc1OC (stereo not shown) [5C-D]
HTR response ([4]; s.c.): indistinguishable from vehicle | decrease in potency relative to Ariadne ([5]; Figure 3D signaling assays): ~ 2 fold | drop in efficacy relative to Ariadne ([5]; Figure 3D signaling assays): ~ 15%

CN(C)CCc1c[nH]c2cccc(OP(=O)(O)O)c12 [psilocybin]
HTR counts [9]: 15-25 HTR events per 15 min

COc1cc(CC(C)N)c(OC)cc1C (stereo not shown) [DOM, 2,5-dimethoxy-4-methyl-amphetamine, reference compound]
dose producing classic hallucinogen effects [11]: > 3 mg | dose producing detectable psychoactive, sub-hallucinogenic effects [11]: 1 to 3 mg | potency relative to mescaline in humans ([11]; per oral administration ref 6): approximately 100 times | efficacy [6]: 103% | Emax ([5]; read-out: Emax (Gq)): 96%

CCC(N)Cc1cc(OC)c(I)cc1OC (stereo not shown) [iodo-Ariadne]
decrease in potency versus the alpha-methyl (DOx) counterpart [6]: 5 fold | drop in efficacy versus the alpha-methyl (DOx) counterpart [6]: 20% | increase in potency compared to Ariadne ([5]; Gq dissociation): > 10 fold | loss in efficacy versus the alpha-methyl (DOx) counterpart ([5]; Gq dissociation): 10% | decrease in potency versus the alpha-methyl (DOx) counterpart [5]: 10 fold | EC50 ([5]; read-out: EC50 (Gq), Gq dissociation BRET): 16 nM

CCC(N)Cc1cc(OC)c(C)cc1OC (stereo not shown) [Ariadne, 2-amino-1-(2,5-dimethoxy-4-methylphenyl)-butane]
Emax [3]: > 70% | EC50 [12]: > 10 µM | activity at NET [13]: essentially no activity | displacement of standard radioligands [14]: more than 50% | activity at DAT [15]: essentially no activity | displacement of standard radioligands [16]: more than 50% | EC50 [17]: > 10 µM | hallucinogenic / psychoactive effect ([11]; 32 mg p.o. ref 6): no hallucinogenic effect but a mild threshold psychoactive effect | subjective effect (online experience report) ([11]; 75 mg orally, male ref 36): mild MDMA-like effects, but no obvious hallucinogenic effect | subjective effect (online experience report) ([11]; 125 mg orally, female ref 37): unique hybrid between MDMA-like and DOX/psychedelic-like activity | dose leading to discernable psychoactive effects ([11]; aggregate of human data): > 50 mg | dose up to which no hallucinogenic effects were observed ([11]; aggregate of human data): 100 to 300 mg | combined score of DOM-like behavioral features [18]: low combined score of DOM-like behavioral features | Emax [19]: > 70% | serotonergic-like spasmogenic effect [20]: weak serotonergic-like effect | substitution in LSD trained animals [21]: substituted responding in LSD trained animals | decrease in HTR count per 15 min compared to racemic DOPR ([4]; s.c.): > 3 fold | dose of peak (maximum) HTR ([4]; s.c.): 10 mg/kg | decrease in potency versus the alpha-methyl (DOx) counterpart [6]: ~ 4.5 fold | efficacy [6]: 83% | Emax [5]: > 70% | decrease in potency versus the alpha-methyl (DOx) counterpart [5]: 4-to-6 fold and 6 fold | Emax ([5]; read-out: Emax (Gq)): 80% | activity at SERT [22]: essentially no activity | EC50 [23]: > 10 µM | brain penetration [24]: high brain penetration | substitution for MDMA stimulus [25]: full substitution for MDMA stimulus | selectivity of 5-HT2 agonism over 5-HT1F [26]: 0.5-1 log

CCCc1cc(OC)c(CC(C)N)cc1OC (stereo not shown) [DOPR, reference compound]
time in the center of the arena [27]: trend for spending less time in the center of the arena | dose of peak (maximum) HTR ([4]; s.c.): 1 mg/kg | time to maximum HTR frequency post-drug administration ([4]; s.c.): 10 min | increase in Gq dissociation potency compared to DOM ([5]; Gq dissociation): 20- to 30 fold

CCC(N)Cc1cc(OC)c(C(F)(F)F)cc1OC (stereo not shown) [4C-TFM]
HTR after pretreatment with 5-HT2A antagonist MDL100,907 (volinanserin) ([4]; MDL100907 0.01 and 0.032 mg/kg ip 15 min prior): completely inhibited

CCN(CC)CCc1c[nH]c2ccccc12 [DET, diethyltryptamine]
Emax [1, 28]: 82% | affinity for 5-HT2A receptors, DET versus 6F-DET [2]: nearly identical affinity

CCC(N)Cc1cc(OC)c(C)cc1OC.Cl (stereo not shown) [Ariadne hydrochloride]
subjective effect (online experience report) ([11]; 50 mg oral plus 25 mg at 90 min, person 77 kg ref 35): MDMA-like effect but no psychedelic effects
